MC4R barr agon: human MC4R agonism via beta-arrestin; U2OS MC4R beta-arrestin complementation, luminescence; percent of melanotan II response, DMSO zero; 360,000 compounds, 0.98% hits; activation, % at 8.9 µM; AID 540308;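 active = activation above a per-plate cutoff, the mean activation of sample wells on that plate plus 3 SD, cut at about 8% in these data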
Target sequence (P32245 whole entry, looked up): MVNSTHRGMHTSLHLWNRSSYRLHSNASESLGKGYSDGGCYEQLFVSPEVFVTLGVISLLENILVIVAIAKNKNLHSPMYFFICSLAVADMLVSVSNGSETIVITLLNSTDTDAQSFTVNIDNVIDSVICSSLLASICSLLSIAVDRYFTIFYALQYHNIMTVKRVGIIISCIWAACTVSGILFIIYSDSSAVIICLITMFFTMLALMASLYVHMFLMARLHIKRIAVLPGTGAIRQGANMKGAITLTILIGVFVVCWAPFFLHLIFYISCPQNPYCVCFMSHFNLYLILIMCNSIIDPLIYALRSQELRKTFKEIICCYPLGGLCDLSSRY
H9c2 TAG inh: reduces triacylglycerol accumulation in H9c2 cells | Nile Red lipid (TAG) fluorescence; cells loaded with 200 µM oleic acid | inhibition, % at 12.5 µM | 230,000 compounds, 0.66% hits | AID 651582;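 active = pattern-corrected inhibition of lipid staining of at least 50% with the nuclear-stain viability signal not falling by more than 50%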;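 also: 0% = DMSO wells and 100% = triacsin C control wells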
GalR3 antag: antagonists of human GalR3. O60755. HEK293 GalR3-CNG cAMP membrane potential fluorescence; galR3 body fused to GalR1 C-terminus. inhibition, % at 3 µM. 360,000 compounds, 0.44% hits. AID 651719;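 active = inhibition above the screen-wide average plus 3 SD, cut at about 13% in these data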;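 also: forskolin and galanin both at EC90 stimulate the cells; cAMP rise reported by CNG channel membrane potential dye signal; 0% = forskolin plus galanin with DMSO and 100% = forskolin alone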
Target sequence (O60755 1-299 limits assumed): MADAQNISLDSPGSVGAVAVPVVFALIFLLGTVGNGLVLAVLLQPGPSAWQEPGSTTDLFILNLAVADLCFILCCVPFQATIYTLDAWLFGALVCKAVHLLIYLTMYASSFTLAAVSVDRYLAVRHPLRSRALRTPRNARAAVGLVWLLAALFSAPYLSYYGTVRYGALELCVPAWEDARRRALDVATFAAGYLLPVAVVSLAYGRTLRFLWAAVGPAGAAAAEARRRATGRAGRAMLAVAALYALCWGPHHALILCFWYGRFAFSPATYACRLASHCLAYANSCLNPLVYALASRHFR
MC4R antag cAMP: human MC4R antagonism in cAMP assay; 360,000 compounds, 0.48% hits; inhibition, % at 6.5 µM; P32245; MC4R-expressing cells, MTII-stimulated cAMP, LANCE TR-FRET;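 active = inhibition above its plate's cutoff, the mean of tested wells on that plate plus 3 SD, cut at about 29% in these data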;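 also: 0% = Melanotan II alone and 100% = Melanotan II plus saturating MCL0020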
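material = U2OS cells stably expressing human melanocortin 4 receptor (MC4R) | also added = Melanotan II challenge | dosing = single nominal compound dose of 6.5 µM | detection = TR-FRET with Eu-cAMP and labeled anti-cAMP, 671 nm | replication = singlicate | timing = compound 30 min, challenge 1 h, detection 1 h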
Calb FLC: C. albicans growth modulation with fluconazole. 300,000 compounds, 0.57% hits. growth inhibition, % (test concentration not listed). C. albicans CaCi-2 + fluconazole, Alamar Blue growth, 48 h;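 active = growth inhibition above about 58% in most replicates, limit read from the data, passing the limit was not always enough; inconclusive = exactly half the replicates above a set limit; inactive = most replicates below a set limit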;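 also: all wells also contain fluconazole at 8 µg/ml as a sub-toxic cotreatment; 0% = median of DMSO wells and 100% = median of geldanamycin control wells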
Efflux pump inh: inhibitors of Candida antifungal efflux pumps expressed in yeast | 330,000 compounds, 0.44% hits | inhibition, % at 10 µM | S. cerevisiae Candida pump triplex, Nile Red efflux | AID 485275;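 active = plate passing quality check with inhibition over a set limit, or well fluorescence over plate mean plus 4 SD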;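 also: Nile Red retained in pooled yeast measured as flow cytometry median fluorescence; 0% = buffer negative control and 100% = Enniatin B positive control; higher means more Nile Red kept so more efflux inhibition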
GalR3 antag conf: GalR3 (human) antagonism, confirmation; HEK293 GalR3 CNG cAMP biosensor, membrane potential fluorescence; galR3 fused to GalR1 carboxy tail; challenged with forskolin and galanin at EC90; shares compounds with GalR3 antag; inhibition, % at 3 µM; 1,600 compounds, 59% hits; AID 652245;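 active = inhibition above the primary screen's cutoff, the mean inhibition of all screened compounds plus 3 SD, cut at about 13% in these data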;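 also: 0% = forskolin plus galanin and 100% = forskolin alone with DMSO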
CNG parental: counter-screen for GalR3 antagonists: nonspecific agonists in parental HEK-CNG cells. HEK293-CNG parental cells, cAMP membrane potential fluorescence; normalised: DMSO wells 0%, forskolin wells 100%. activation, % at 3 µM. shares compounds with GalR3 antag. 1,600 compounds, 10% hits; in the data active = activation above about 1.3%
* marks the source's active call; other numbers are inactive results; ? = inconclusive; · = no result given. An excerpt weighted towards active compounds, which were near 2.9% of everything screened.

SMILES	MC4R barr agon	H9c2 TAG inh	GalR3 antag	MC4R antag cAMP	Calb FLC	Efflux pump inh	GalR3 antag conf	CNG parental
C=CCNc1nc2c(c(=O)n(C)c(=O)n2C)n1CCCCCC	-2	-80	41*	13	-4	0	83*	0
COC(=O)C[C@H]1C=C[C@@H](NC(=O)c2ccncc2)[C@@H](CO)O1	·	·	-4	·	·	·	·	·
Cc1nc2scc(-c3ccccc3)c2c(=O)n1N=C1C=CC(=O)C=C1	·	·	15*	·	22	·	24*	0
CCN1C(=O)N(C(C)=O)[C@H]2C[C@H](C(=O)N3CCCC3)[C@H](C)[C@H](c3ccccc3)C[C@H]21	·	·	-6	·	·	·	·	·
COc1ccc(-c2ccc(C(=O)NCC3CCOCC3)c3occc23)c(C)c1	-1	1	-6	16	·	·	·	·
O=C(NC(=S)NC(=O)c1ccccc1F)c1ccccc1F	2	·	18*	16	?	0	5	0
COc1ccc(-n2c(SCc3ccc([N+](=O)[O-])cc3)nnc2-c2ccccc2)cc1	0	·	57*	-4	7	0	64*	0
COc1ccc(CC2(CO)CCN(Cc3cccc(OC)c3OC)CC2)cc1	-2	6	26*	2	-1	0	2	2.1*
Nc1ccc(CCCC(=O)NCc2cccnc2)cc1	-1	-13	-4	5	·	·	·	·
O=[N+]([O-])c1ccc2nc(NN=Cc3ccc(O)cc3)sc2c1	-4	31	-6	10	·	·	·	·
CC(=O)O[C@H]1C(=O)[C@@]2(C)[C@H]([C@H](OC(=O)c3ccccc3)[C@]3(O)C[C@H](OC(=O)[C@H](O)C(NC(=O)c4ccccc4)c4ccccc4)C(C)=C1C3(C)C)[C@]1(OC(C)=O)CO[C@@H]1C[C@@H]2O (stereo not given in full)	-2	62	·	0	-4	0	·	·
CN1C(=O)C(CC(=O)Nc2ccc(F)cc2)N(Cc2cccs2)C1=S (stereo not given)	-1	-1	15*	4	-3	0	4	-1
CC(C)C[C@H]1COc2cc(NCc3ccc(Cl)c(Cl)c3)ccc2S(=O)(=O)N1	·	·	1	·	·	·	·	·
COc1ccc(-c2c3c(=O)n(C)c(=O)n(C)c3cn2-c2cc(OC)ccc2OC)cc1	0	-12	18*	12	-7	0	20*	0
COc1ccc(N2C(=O)c3ccccc3NC(=O)C2C(=O)NCCc2ccccc2F)cc1 (stereo not given)	·	·	-1	·	·	·	·	·
CCOC(=O)N[C@@H](CC(C)C)C(=O)N1CCC[C@H]1C(=O)NCc1ccccc1	·	·	-6	·	·	·	·	·
NC(=O)C1CCN(C(=O)c2ccc3nc(N4CCCCC4)sc3c2)CC1	-1	8	16*	0	-3	0	1	0
COc1cc(NC(=O)COc2cc(O)c3c(c2)OC(C)(C)CC3=O)cc(OC)c1OC	-1	·	45*	7	3	0	102*	0
O=c1ccn([C@@H]2O[C@H](CNS(=O)(=O)C3CC3)[C@@H](O)[C@H]2O)c(=O)[nH]1	1	4	-5	13	·	·	·	·
Cc1ccc(OCC(=O)NC(=S)Nc2cccc(C)n2)cc1	2	·	1	-4	-24	0	·	·
C=CCOc1c(Br)cc(/C=N/NC(N)=O)cc1OC	-2	·	13*	-5	?	0	7	0
Cc1cccnc1C1=NOC(Cc2ccccc2)C(=O)N1C (stereo not given)	0	-10	-4	9	·	·	·	·
O=C(Nc1ccc(F)cc1)C(c1ccccc1OC(F)(F)F)N1CCN(C(=O)c2ccco2)CC1 (stereo not given)	·	·	-5	·	·	·	·	·
CCSc1nnc(N2C(=O)C(O)=C(C(=O)c3ccco3)C2c2cccc(OC)c2)s1 (stereo not given)	-2	·	14*	2	-5	0	6	0
CC(C)(C)OC(=O)NCCCCCc1cn([C@@H](CO)C(=O)NCCCCCCCCCCC(=O)N2CCN(C(=O)OC(C)(C)C)CC2)nn1	5	-10	88*	17	·	0	102*	0
SMILES	MC4R barr agon	H9c2 TAG inh	GalR3 antag	MC4R antag cAMP	Calb FLC	Efflux pump inh	GalR3 antag conf	CNG parental
Cc1cc2c(nc1C)CCCN2S(=O)(=O)c1cccs1	·	·	9	·	·	·	·	·
CC(=O)c1ccc(S(=O)(=O)N2CCN(C(C)=O)CC2)cc1	2	-8	16*	-3	12	0	1	0
CSc1cc(SC)ncn1	-2	2	-5	-2	·	·	·	·
CCCC(=O)OCCNc1cc(Sc2nc3ccccc3[nH]2)c2nonc2c1[N+](=O)[O-]	-2	·	26*	-26	-6	0	35*	0
Cc1cccn2c(=O)nc(SCC(=O)N3CCC(Cc4ccccc4)CC3)nc12	-3	-18	-2	7	-7	0	·	·
COCCOC(=O)c1[nH]c2c(c1C)C(=O)CC(c1cccs1)C2 (stereo not given)	-2	44	-1	-23	0	·	·	·
Nc1ccn([C@@H]2O[C@H](CNCc3cc(Br)ccc3OCc3ccccc3)[C@@H](O)[C@H]2O)c(=O)n1	0	5	-5	4	·	·	·	·
CC1CCCCN1CCCNC(=O)CN1C(=O)c2cccnc2Oc2ccc(Cl)cc21 (stereo not given)	-3	·	14*	8	-3	0	19*	0
Cc1oc(-c2ccc(Cl)cc2)nc1CS(=O)CC(=O)NCCCN1CCN(Cc2ccccc2)CC1 (stereo not given)	-1	·	69*	4	22	0	110*	2.0*
CCOC(=O)[C@]12CCC=C1N(Cc1ccco1)C(=O)[C@H](CC(=O)NCC13CC4CC(CC(C4)C1)C3)C2	·	·	-8	·	·	·	·	·
COc1ccc(Cc2nn3c(-c4cc(OC)c(OC)c(OC)c4)nnc3s2)cc1	-2	-14	1	-38	16	0	·	·
O=C(CSc1ncn[nH]1)NN(c1ccccc1)c1ccccc1	-2	-7	-4	-1	9	0	·	·
O=[N+]([O-])C1C(c2ccccc2)C12c1ccccc1-c1ccccc12 (stereo not given)	0	109	·	-15	·	·	·	·
COC(=O)c1cc2c(c3c4ccccc4n(S(=O)(=O)c4ccc(OC)cc4)c13)C(=O)N(C)C2	·	·	-7	·	·	·	·	·
NC(=S)N=Nc1ccc(O)cc1	-3	-8	-6	-7	·	·	·	·
CNC(=O)[C@H]1O[C@@H](n2cnc3c(NCc4cccc(I)c4)nc(Cl)nc32)[C@H](O)[C@@H]1O	-1	-7	51*	-7	·	0	52*	-1
CCCCCCCn1ccc(=N)cc1	1	-40	16*	12	-3	0	33*	0

Compound activity from PubChem BioAssay.
